Rows were chosen to be rich in hits. Some 1.5% of all compounds tested hit in one or more screens of this group.
PPC-1+TRAIL kill – PPC-1 cancer cell killing with TRAIL present; PPC-1 cells + TRAIL, ATPLite viability luminescence; cell killing (% activity), % at 4 µM or 5 µM; 220,000 tested, 0.41% active;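 active = cell killing above 50% in the first pass at 4 µM, then a duplicate retest at 5 µM averaging 50% or more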;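 also: plate controls were cells with TRAIL plus DMSO for no effect and medium-only wells lacking cells for full effect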
H9c2 TAG inh – reduces triacylglycerol accumulation in H9c2 cells | inhibition, % at 12.5 µM | Nile Red lipid (TAG) fluorescence; cells loaded with 200 µM oleic acid | 230,000 tested, 0.66% active;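 active = pattern-corrected inhibition of lipid staining of at least 50% with the nuclear-stain viability signal not falling by more than 50%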;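 also: 0% = DMSO wells and 100% = triacsin C control wells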
Platelet DG rel – platelet dense granule release activity. human platelet-rich plasma, SFLLRN dense granule ATP release, luminescence. inhibition, %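 (compounds screened at 7.5 µM in platelet-rich plasma)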. 300,000 tested, 0.22% active. AID 1663;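 active = mean replicate score, as percent of positive control, at or above 50; inconclusive = mean below 50 but at least one replicate at or above 50; inactive = mean and every replicate below 50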
Hep lipid drop – hepatic lipid droplet formation modulation | AML12 mouse hepatocytes, oleate lipid droplets, BODIPY imaging | inhibition, % at 6.5 µM | 240,000 tested, 0.4% active;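 active = lipid droplet intensity inhibited by at least 50%, with more than 500 cells counted; inconclusive = wells with under 300 cells, treated as cytotoxic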
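Material: mouse AML12 hepatocyte cell line, fixed after treatment; Timing: compound with oleate, overnight; Technique: high-content imaging of BODIPY-stained droplets and DAPI nuclei; Probe or stimulus: oleate, 100 µM final; Dosing: compound at 6.5 µM only.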
STAT3 blocker – STAT3 signaling inhibition. U3A cells, IL-6 STAT3-luciferase reporter, luminescence; host cell line lacks STAT1. inhibition, % at 5.5 µM. 190,000 tested, 0.89% active;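 active = inhibition above the mean inhibition across all screened compounds plus 3 SD, cut at about 44% in these data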;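 also: 0% = DMSO only wells and 100% = 100 µM nifuroxazide control wells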
STAT1 blocker – STAT1 signaling inhibition; NIH 3T3 STAT1-luciferase reporter, IFN-gamma, luminescence; inhibition, % at 5.5 µM; 200,000 tested, 0.35% active; AID 920;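 active = inhibition above a set limit, the mean inhibition across all tested compounds plus 3 SD, cut at about 34% in these data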;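 also: 0% = IFN-gamma with DMSO and 100% = IFN-gamma with 300 µM nifuroxazide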
TAG conf – confirmation of triacylglycerol accumulation inhibitors. shares compounds with H9c2 TAG inh. H9c2 lipid accumulation, Nile Red fluorescence; cells loaded with 200 µM oleic acid. inhibition, % at 12.5 µM. 990 tested, 71% active. AID 651629;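 active = mean inhibition across replicates of 40% or more; inactive = mean inhibition below 40%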;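 also: plate controls were DMSO only wells for no effect and Triacsin C treated wells for full effect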
Active calls of the source: *; ? = inconclusive; · = no result shown.

SMILES | PPC-1+TRAIL kill | H9c2 TAG inh | Platelet DG rel | Hep lipid drop | STAT3 blocker | STAT1 blocker | TAG conf
C[C@H]1CCCCO[C@H](CN(C)CC2CCCCC2)[C@@H](C)CN([C@@H](C)CO)C(=O)c2cc(NS(=O)(=O)c3ccccc3)ccc2O1 | · | 57* | · | · | · | · | 58*
COCCNc1nc(Nc2ccccc2Cl)c2sccc2n1 | · | -14 | · | · | · | · | ·
CCOc1ccc(S(=O)(=O)NCc2ccccn2)cc1NC(=O)c1ccccc1 | · | 58* | 1 | · | · | · | 78*
O=C1CCC[C@@H]2C[C@@]3(C[C@@H]4CCN1[C@H]24)Nc1cc(Cl)c(Cl)cc1NC3=NCc1ccccc1 | · | 48 | · | · | · | · | ·
COc1cc(C#Cc2c(-c3cncn3C)n(C)c3ccc(-c4ccc(OC)c(OC)c4)cc23)cc(OC)c1 | · | 70* | · | · | · | · | 69*
CCc1cc2c3c(c1)C1(C(=O)N3C(C)(C)C=C2C)C(C#N)=C(N)Oc2[nH]c(=O)[nH]c(=O)c21 (stereo unspecified) | 22 | 51* | 1 | 0 | -4 | -2 | 49*
C=CCC[C@@H](Cc1ccc(F)cc1)C(=O)OC[C@@H](Cc1c[nH]c2ccccc12)NC(=O)[C@@H](CC=C)CC(=O)N(CCO)Cc1ccccc1 | · | 60* | · | · | · | · | 60*
Cc1ccc(C(=O)NCCN2C3=NC[C@H](C(C)C)N3C[C@H]2Cc2ccc(O)cc2)cc1Br | 11 | 57* | 7 | -16 | · | -4 | 40*
Cc1cc(N)n2nc(C)c(-c3ccc(Cl)cc3)c2n1 | 17 | 14 | -10 | -19 | 22 | -12 | ·
CC(C)(C)OC(=O)N1CCCC(C(=O)Nc2ccc(C(=O)NC3CC3)cc2)C1 (stereo unspecified) | · | 1 | · | · | · | · | ·
COC(=O)Nc1nc(C)c(C(=O)N(C)C)s1 | -5 | · | 0 | · | -1 | -4 | ·
O=C(CCC1CCCCC1)NCCN1C2=NC[C@@H](Cc3ccccc3)N2C[C@H]1Cc1ccc(O)cc1 | 13 | 63* | 1 | -13 | · | 4 | 62*
O=C(CSc1cccc2cccnc12)Nc1ccc(S(=O)(=O)N2CCOCC2)cc1 | 20 | 72* | -1 | 0 | · | · | 57*
CN(CC(=O)Nc1ccc(F)c(F)c1F)C(=O)CCN1C(=O)C2CC=CCC2C1=O (stereo unspecified) | · | 5 | · | · | · | · | ·
CC(C)(C)S(=O)(=O)N1C[C@H]2CC/C=C\C/C(c3ccccc3)=C\2[C@@H]1CCO | · | -11 | · | · | · | · | ·
Cc1cc(F)ccc1C(O)c1ncc(-c2ccccc2F)[nH]1 (stereo unspecified) | · | -1 | · | · | · | · | ·
CCN(CC)S(=O)(=O)c1ccc(N2CCOCC2)c(NC(=O)c2[nH]c(C)c(C(C)=O)c2C)c1 | · | 69* | · | · | · | · | 75*
CCOC(=O)c1sc2nc(C)nc(NCCc3ccccn3)c2c1C | -13 | 1 | -3 | -28 | 21 | 2 | ·
CC1(C)Cc2cccc(OCC(=O)Nc3ccc(OCC(N)=O)cc3)c2O1 | -6 | 66* | -8 | -15 | 1 | -2 | -18
CCOC(=O)c1sc2nc(CSc3ccccc3)nc(NCCN(C)C)c2c1C | 8 | 52* | 0 | 6 | -4 | -5 | 62*
Cc1onc(-c2ccc(Cl)cc2Cl)c1-c1csc(N/N=C/c2ccccc2Cl)n1 | 10 | 57* | 29 | -5 | · | · | 38
Cc1c(C(=O)OCC(C)C)[nH]c2c1C(=O)CC(c1cccs1)C2 (stereo unspecified) | 1 | 64* | 1 | -144 | 19 | -4 | 50*
COc1ccc(CN(C)C[C@@H]2OCCCC[C@H](C)Oc3ccc(NC(=O)Nc4ccc(F)cc4)cc3C(=O)N([C@H](C)CO)C[C@H]2C)cc1 | · | 63* | · | · | · | · | 47*
CC(Sc1nc(=O)cc(N)n1CCc1ccccc1)C(=O)NCc1ccccc1 (stereo unspecified) | 23 | 3 | 4 | -6 | 4 | 10 | ·
CCCC(=O)Nc1nc2nc(-c3ccccc3)cc(-c3ccccc3)n2n1 | 18 | 52* | 0 | · | 22 | 4 | 36
SMILES | PPC-1+TRAIL kill | H9c2 TAG inh | Platelet DG rel | Hep lipid drop | STAT3 blocker | STAT1 blocker | TAG conf
COc1ccccc1C1CC(=O)Nc2cc(C)c(C)cc21 (stereo unspecified) | · | · | 16 | -18 | · | · | ·
O=C(Nc1ccc(S(=O)(=O)N2CCOCC2)cc1)c1ccc([N+](=O)[O-])s1 | · | 94* | -1 | · | · | · | 89*
O=C1c2ccccc2C(=O)C1c1ccccn1 | 25 | 7 | -9 | -5 | · | · | ·
O=C(Nc1cccc2ncccc12)c1ccc(F)cc1 | 23 | · | -14 | 2 | 7 | 11 | ·
O=[N+]([O-])c1cccc(-c2nnc(-c3ccc4c(c3)OCO4)o2)c1 | 15 | · | -1 | -9 | 10 | -46 | ·
Cc1ccc(NC(=O)CSc2nnnn2C2CCCC2)cc1S(=O)(=O)N1CCOCC1 | · | -12 | · | · | · | · | ·
CCOc1ccc(NC(=O)c2ccc(NC(=O)CSc3nc4ccccc4c(=O)[nH]3)cc2)cc1 | 1 | 61* | 7 | 2 | 0 | 0 | 63*
C[C@H]1CN([C@@H](C)CO)C(=O)Cc2cc(NC(=O)CCC(F)(F)F)ccc2O[C@H]1CN(C)S(=O)(=O)c1ccc(Cl)cc1 | · | 64* | · | · | · | · | 69*
COc1ccc(-c2nc(-c3ccc(NC(=O)c4ccc(Br)o4)cc3)no2)cc1OC | 10 | 31 | 3 | · | -3 | -26 | ·
Nc1ccc(C#Cc2c(-c3ccsc3)oc3ccc(N4CCOCC4)cc23)cc1 | · | 51* | 2 | · | · | · | 53*
CCOC(=O)c1[nH]c(C)c(C(=O)OC(C)C(=O)Nc2ncc(Cl)cc2Cl)c1C (stereo unspecified) | 6 | 57* | 2 | · | 7 | 6 | 39
Cc1cc(N2CCOCC2)nc2ccc(NC(=O)C3CCC(C)CC3)cc12 (stereo unspecified) | 2 | 54* | -12 | · | 22 | -1 | 37
Cc1c(C(C)C)c(=O)n(-c2ccc(S(=O)(=O)N3CCOCC3)cc2)n1C | 10 | -6 | 6 | -8 | -1 | 2 | ·
O=S(=O)(NCCc1cn2ccccc2n1)c1ccc2c(c1)OCCO2 | 9 | 8 | 0 | -25 | 11 | 6 | ·
N#Cc1ccccc1NC(=O)c1ccc2c(Cl)c3c(nc2c1)CCCC3 | 37 | · | -1 | 4 | -6 | -22 | ·
OCCN1CCN(CC(O)COc2ccc(C34CC5CC(CC(C5)C3)C4)cc2)CC1 (stereo unspecified) | 22 | 63* | -4 | 2 | 13 | -5 | 37
COc1ccc(OC)c(NS(=O)(=O)c2ccc(N3CCCC3=O)cc2)c1 | 4 | 57* | -3 | · | -4 | 11 | 42*
COc1ccc(-c2nnc(SCC(=O)c3cc(C)n(Cc4cccs4)c3C)o2)cc1 | 6 | -9 | 9 | 8 | -1 | 2 | ·
COc1cc2c3c(c1)c(C1=NC(=S)NC1=O)c(O)n3C(C)(C)C=C2C | 4 | 83* | 7 | 24 | 7 | -1 | 66*
COCCNc1nc(-c2ccc(OC)cc2C)c2sc(-c3ccccc3)cc2n1 | · | 60* | · | · | · | · | 19

Bioassay records as filed in PubChem.
